The values that follow come from ChEMBL document CHEMBL4270646, “Novel antimalarial chloroquine- and primaquine-quinoxaline 1,4-di-N-oxide hybrids: Design, synthesis, Plasmodium life cycle stage profile, and preliminary toxicity studies” (Eur J Med Chem, 2018).

The test system of data set [1] is Plasmodium yoelii. Briefly: Antiplasmodial activity against Plasmodium yoelii 17XNL sporozoites infected in BALB/c mouse assessed as decrease in parasitaemia in blood at 100 mg/kg, po measured at day 4 by […] relative to control. The class given is functional. Details: scale not given: the % may be the effect or the level left. A digest of the protocol: (§1)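 BALB/c mice (6-8 weeks, 20-23 g), n=4 per hybrid group and n=5 per control. Dosed orally at 100 mg/kg (100 µL) on days -1, 0, +1 and +2. Vehicle was DMSO 100%; primaquine diphosphate given at 30 mg/kg daily. On day 0, 5 x 10^3 cryopreserved P. yoelii 17XNL sporozoites injected i.v. Parasitaemia read by Giemsa smear and SYBR Green flow cytometry. Groups compared by Kruskal-Wallis test.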
In general terms: Flow cytometry measures light scatter and fluorescence of single cells or particles in a stream.

Data set [2] in a line: Cytotoxicity against human HepG2 cells expressing CD81 assessed as reduction in cell viability after 48 hrs by MTT assay. The class given is cell-based. The gist of the method: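 Cells seeded at 2 × 10^5 per well and allowed 24 h at 37°C, 5% CO2 to form a monolayer. Dilutions added in triplicate and incubated 48 h. MTT (2 mg/mL) then added for 4 h, followed by DMSO for 20 min at room temperature. Absorbance read at 550 nm; DMSO diluent and untreated cells served as negative controls. CC50 derived from the curve.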
(In general: Tetrazolium assays rely on reduction of a dye to a coloured formazan, in cell work by metabolically active cells.)

Data set [3] relates to Mus musculus. Put plainly: Acute toxicity in BALB/c mouse assessed as effect on feeding habbit at 300 mg/kg, po administered as single dose measured every day for 14 days. The format is organism-based. The note with it: in vivo, 336 h. The gist of the method:
(§2)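 Female BALB/c mice, 6-8 weeks old, 20-23 g, in groups of three. Single oral dose of 300 or 500 mg/kg; vehicle DMSO 100% given to controls. Mice watched for signs of toxicity for 4 h after dosing. Physical appearance, injury, pain and illness recorded daily for 14 days. Euthanasia in a CO2 chamber on day 14 or earlier if suffering.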

The subject of data set [4] is Mus musculus. Briefly: Acute toxicity in BALB/c mouse assessed as necrosis of liver at 500 mg/kg, po administered as single dose measured at day 14 by haematoxylin and eosin staining based microscopic analysis. The format is organism-based. The note with it: in vivo. A digest of the protocol: (§3)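 Female BALB/c mice, groups of three, single oral dose; vehicle DMSO 100% for controls. Mice euthanised with CO2 on day 14, or earlier if suffering. Gross necropsy performed. Spleen, liver and kidney fixed in formaldehyde 37%, stained with haematoxylin and eosin and examined by light microscopy.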

Data set [5] can be described thus: Selectivity index, ratio of CC50 for human HepG2 cells to IC50 for multidrug-resistant Plasmodium falciparum […]. The class given is toxicity. The note with it: read-out: Ratio CC50/IC50. The gist of the method: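 Selectivity index = HepG2 CC50 / FCR-3 IC50. CC50 from MTT assay after 48 h exposure, A550. IC50 from 48 h Hoechst 33342 flow-cytometry assay.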

Data set [6] relates to Mus musculus. Put plainly: Acute toxicity in BALB/c mouse assessed as mouse survival at 300 mg/kg, po administered as single dose measured every day for 14 days. The note with it: in vivo, 336 h. The format is organism-based. The gist of the method:
as §2

The test system of data set [7] is Plasmodium berghei. Briefly: Antiplasmodial activity against GFP-expressing gametocytes of Plasmodium berghei sporozoites in Anopheles stephensi mosquitoes feeded on blood from infected Swiss mouse assessed as reduction in mosquito infection at 100 mg/kg, ip pretreated for 1.5 hrs followed by blood feeding of mosquito and measured at 8 days post mosquitoes infection by fluorescence microscopic method relative to control. The format is functional. Details: scale not given: the % may be the effect or the level left. The gist of the method:
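Swiss mice (female, 6 weeks) infected i.p. with PbGFP-infected red cells (200 µL, 3000 parasites/µL). Gametocytes monitored 4 days by Giemsa smear and exflagellation. Hybrid given i.p. at 100 mg/kg in DMSO 1.5 h before A. stephensi fed 1 h on mice with 1% gametocytes. Controls were untreated and DMSO-treated mice. Thirty mosquitoes per group dissected after 8 days. Midgut oocysts counted by fluorescence microscopy against control mosquitoes taken as 100%.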

For data set [8], the system named is Mus musculus. Briefly: Acute toxicity in BALB/c mouse assessed as effect on body weight at 300 mg/kg, po administered as single dose measured every day for 14 days. The class given is organism-based. The note with it: in vivo, 336 h. The gist of the method: as §2
Data set [9] concerns Plasmodium berghei. Put plainly: Antiplasmodial activity against GFP-harboring Plasmodium berghei sporozoites infected in human HepG2 cells assessed as reduction in parasite growth treated every 24 hrs by DAPI staining-based fluorescence microscopic analysis. The format is functional, organism-based. The note with it: HepG2, 24 h. The gist of the method: (§4)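 Collagen-coated wells seeded with HepG2 (P. berghei), HepG2-CD81 (P. yoelii) or primary human hepatocytes (P. falciparum). Sporozoites added: 5×10^3 to 1×10^4 per well to the cell lines, 2.5×10^4 per well to hepatocytes. Compounds given at infection: top 10 µg/mL plus seven serial dilutions, renewed at 3 h and then every 24 h. Cultures grown 40 h (cell lines) or 8 days (hepatocytes) at 37°C. Methanol-fixed, HSP70 immunolabelled, DAPI counterstained. IC50 from logistic regression; triplicate.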

Data set [10] is described as follows: Selectivity index, ratio of CC50 for human primary hepatocytes to IC50 for GFP-expressing Plasmodium falciparum sporozoites. The format is toxicity. The note with it: read-out: Ratio CC50/IC50. The gist of the method:
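Selectivity index = CC50 (matching cell) / IC50 (matching parasite). Cell–parasite pairs: HepG2-CD81 with P. yoelii, HepG2 with P. berghei, human hepatocytes with P. falciparum.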

Data set [11] has as its system Plasmodium falciparum. Put plainly: Antiplasmodial activity against chloroquine-sensitive Plasmodium falciparum 3D7 infected in human red blood cells assessed as reduction in parasite growth after 48 hrs by Hoechst 33342 staining based flow cytometric analysis. The class given is functional, organism-based. The note with it: 3D7, 48 h. A digest of the protocol: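 Ring-stage cultures (>80% rings) at 1% parasitaemia in A+ human erythrocytes, 2% haematocrit. Medium RPMI 1640 with 10% A+ serum, 37°C, 5% CO2/5% O2. Compounds in DMSO at 1.56–100 µg/mL final, DMSO ≤1%. After 48 h, cells stained with Hoechst 33342 and 1×10^4 counted by flow cytometry. IC50 from logistic dose-response regression; three independent experiments in triplicate.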

The nature of data set [12]: Genotoxicity in Salmonella typhimurium TA1535 harboring pSK1002 assessed as bacterial survival at 0.001 to 0.063 mg/ml after 4 hrs in presence of Sprague-Dawley rat liver S9 fraction by SOS/umu assay relative to control. The class given is toxicity, organism-based. The note with it: salmonella enterica subsp. enterica serovar typhimurium; read-out: Survival. The gist of the method: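 Log-phase S. typhimurium TA1535/pSK1002 (OD600 0.15–0.4) exposed for 4 h at 37°C with shaking, with 10% rat S9 mix or PBS. Eleven twofold dilutions tested from 1 mg/mL final; DMSO as solvent control. A600 read. Survival expressed as % of negative-control A600.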

Data set [13] deals with Plasmodium yoelii. Put plainly: Antiplasmodial activity against Plasmodium yoelii 17XNL sporozoites infected in BALB/c mouse assessed as decrease in peripheral blood parasite levels at 100 mg/kg, po measured at day 5 by […]. The format is functional, organism-based. A digest of the protocol: as §1
The subject of data set [14] is Plasmodium yoelii. Put plainly: Potency index, ratio of primaquine IC50 to compound IC50 for GFP-expressing Plasmodium yoelii sporozoites infected in human HepG2 cells expressing CD81. The class given is functional.
For data set [15], the system named is Plasmodium falciparum. Briefly: Antiplasmodial activity against GFP-harboring Plasmodium falciparum sporozoites infected in human primary hepatocytes assessed as reduction in parasite growth treated every 24 hrs by DAPI staining-based fluorescence microscopic analysis. The class given is functional, organism-based. The gist of the method: as §4
The subject of data set [16] is Plasmodium yoelii. Put plainly: Antiplasmodial activity against GFP-harboring Plasmodium yoelii sporozoites infected in human HepG2 cells expressing CD81 assessed as reduction in parasite growth treated every 24 hrs by DAPI staining-based fluorescence microscopic analysis. The class given is functional, organism-based. The note with it: HepG2, 24 h. The gist of the method: as §4

The test system of data set [17] is Mus musculus. Briefly: Acute toxicity in BALB/c mouse assessed as necrosis of kidney at 500 mg/kg, po administered as single dose measured at day 14 by haematoxylin and eosin staining based microscopic analysis. The class given is organism-based. The note with it: in vivo. A digest of the protocol:
as §3

The source made the active and inactive calls. The rule behind the calls is not given here. Bounds are passed on as bounds.

Turning to `COc1cc(NC(C)CCCNC(=O)c2c(C)[n+]([O-])c3ccccc3[n+]2[O-])c2ncccc2c1` (configuration not stated), the Activity is 95.97% in the data set with Plasmodium yoelii [1]; “Non-Toxic” in the data set on Mus musculus [3]; “Non-Toxic” in the data set with Mus musculus [4]; “Non-Toxic” in the data set with Mus musculus [6]; 20% with Plasmodium berghei [7]; “Non-Toxic” with Mus musculus [8]. Further, the Activity entry in the data set with Mus musculus [17] is given as “Non-Toxic”. Moreover, the CC50 (in general, the concentration at which the toxic effect on the cells reaches its halfway point) at 48 h in data set [2] is > 213 µM. The selectivity ratio in data set [5] turned out to be 0.58; in data set [10] it was 39.5. Moreover, the IC50 (usually the concentration that gives 50% inhibition) in the data set on Plasmodium berghei [9] came to 5.19 µM; in the data set with Plasmodium falciparum [11], 67.2 µM; in the data set on Plasmodium falciparum [15] it was 5.38 µM; in the data set with Plasmodium yoelii [16], 1.39 µM. Moreover, the viability at 4 h in data set [12] is > 80%. Also, the outcome with Plasmodium yoelii [13] was Active. In addition, the “Ratio IC50” value in the data set with Plasmodium yoelii [14] is 1.5.
